Measurements as given in article PMC12374733 (Journal of the American Chemical Society, 2025).
Where two headings read alike, the source gives them in different places. Blank lines part the entries; values can stand above or below the compound they belong to.

Assays:
NIH-3T3 cells = assay: Cell viability, colorimetric sulforhodamine B assay; type: cell-based, mouse
[1] = as above; type: cell-based, mouse; conditions: mouse, NIH-3T3 cells
SH-SY5Y cells = assay: Cell viability during in-cell synthesis of cinacalcet; type: cell-based, human; conditions: SH-SY5Y; for IC50: Homo sapiens
How it was run: (§1)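 SH-SY5Y cells were pretreated with aldehyde substrate (200 μM) and sodium formate hydride source (1 mM) for 3 h, then washed with fresh media. The amine partner and Cp* iridium catalyst were added together for a further 24 h. Controls lacked one or more reaction components. Viability is expressed relative to untreated cells.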

[2] = as above; type: cell-based, human; conditions: human, SH-SY5Y cells
How it was run: as §1

[3] = Lipophilicity, partition between octanol and PBS; type: physicochemical; conditions: shake-flask

Compound: O=CCc1ccccc1 [1c, phenylacetaldehyde]
IC50 (NIH-3T3 cells; Mus musculus, NIH3T3, read-out: 50% inhibition concentration (IC50)): 185 µM
viability at 3 h, 400 µM [1]: 38%

IC50 (SH-SY5Y cells): 175 µM
Compound: O=CCCc1cccc(C(F)(F)F)c1 [1p, 3-(3-(trifluoromethyl)phenyl)propanal]
viability at 3 h, 200 μM [2]: ≥ 85%

Compound: OCCc1ccccc1 [2c]
IC50 (NIH-3T3 cells; NIH-3T3 cell viability): > 7000 µM

Compound: NCCc1ccccc1 [3c, phenethylamine]
IC50 (NIH-3T3 cells; Mus musculus, NIH3T3): > 7000 µM

IC50 (SH-SY5Y cells): 1500 µM
Compound: C[C@@H](N)c1cccc2ccccc12 [(R)-41, (R)-1-(1-naphthyl)ethylamine]

IC50 (SH-SY5Y cells): 16 µM
Compound: C[C@@H](NCCCc1cccc(C(F)(F)F)c1)c1cccc2ccccc12 [cinacalcet, reference compound]

Compound: CC(N)c1ccc(O)cc1 (stereo not shown) [compound 10, 4-(1-aminoethyl)phenol]
IC50 (NIH-3T3 cells; Mus musculus, NIH3T3): > 8000 µM
viability at 24 h, 1 mM [1]: ≥ 84%

partition coefficients (Log P) [3]: 1.24
Compound: [Cp*Ir(picolinamidate)Cl] [Ir1]
cell viability relative to untreated control (SH-SY5Y cells; 1p (200 μM), HCOONa (1 mM), (R)-41 and Ir catalyst all present, 24 h): 28%
IC50 (NIH-3T3 cells; read-out: 50% inhibition concentration (IC50), NIH-3T3 cell viability): 62 µM
